pEC50: −log10 of the molar value. ≈ marks a conversion by molar mass, not a printed value.
Tests used:
[1] = biological target: Glutamate NMDA receptor; Grin1/Grin2c (Rattus norvegicus) (UniProt P35439+Q00961); experiment: Positive allosteric modulation of recombinant rat GluN1a/GluN2C receptor expressed in Xenopus laevis oocytes assessed as increase in glycine/L-glutamate-induced channel current at 30 uM by two-electrode voltage clamp method relative to control; type: cell-based
Summary of the method: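 Oocytes expressing rat GluN1/GluN2C or GluN2D, held at −40 mV in HEPES-buffered Ba2+ solution, pH 7.4, 23 °C. Current given as percent of agonist-alone response. Doubling concentration is the concentration giving 2-fold response; reported as […] log. 6–19 oocytes from 2–3 frogs.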

[2] = biological target: Glutamate NMDA receptor; Grin1/Grin2a (Rattus norvegicus, UniProt P35439+Q00959); experiment: Positive allosteric modulation of recombinant rat GluN1a/GluN2A receptor expressed in Xenopus laevis oocytes assessed as increase in glycine/L-glutamate-induced channel current at 10 to 30 uM by two-electrode voltage clamp method relative to control; type: cell-based
Chain of Glutamate NMDA receptor; Grin1/Grin2a (Q00959 whole entry, other chains not shown): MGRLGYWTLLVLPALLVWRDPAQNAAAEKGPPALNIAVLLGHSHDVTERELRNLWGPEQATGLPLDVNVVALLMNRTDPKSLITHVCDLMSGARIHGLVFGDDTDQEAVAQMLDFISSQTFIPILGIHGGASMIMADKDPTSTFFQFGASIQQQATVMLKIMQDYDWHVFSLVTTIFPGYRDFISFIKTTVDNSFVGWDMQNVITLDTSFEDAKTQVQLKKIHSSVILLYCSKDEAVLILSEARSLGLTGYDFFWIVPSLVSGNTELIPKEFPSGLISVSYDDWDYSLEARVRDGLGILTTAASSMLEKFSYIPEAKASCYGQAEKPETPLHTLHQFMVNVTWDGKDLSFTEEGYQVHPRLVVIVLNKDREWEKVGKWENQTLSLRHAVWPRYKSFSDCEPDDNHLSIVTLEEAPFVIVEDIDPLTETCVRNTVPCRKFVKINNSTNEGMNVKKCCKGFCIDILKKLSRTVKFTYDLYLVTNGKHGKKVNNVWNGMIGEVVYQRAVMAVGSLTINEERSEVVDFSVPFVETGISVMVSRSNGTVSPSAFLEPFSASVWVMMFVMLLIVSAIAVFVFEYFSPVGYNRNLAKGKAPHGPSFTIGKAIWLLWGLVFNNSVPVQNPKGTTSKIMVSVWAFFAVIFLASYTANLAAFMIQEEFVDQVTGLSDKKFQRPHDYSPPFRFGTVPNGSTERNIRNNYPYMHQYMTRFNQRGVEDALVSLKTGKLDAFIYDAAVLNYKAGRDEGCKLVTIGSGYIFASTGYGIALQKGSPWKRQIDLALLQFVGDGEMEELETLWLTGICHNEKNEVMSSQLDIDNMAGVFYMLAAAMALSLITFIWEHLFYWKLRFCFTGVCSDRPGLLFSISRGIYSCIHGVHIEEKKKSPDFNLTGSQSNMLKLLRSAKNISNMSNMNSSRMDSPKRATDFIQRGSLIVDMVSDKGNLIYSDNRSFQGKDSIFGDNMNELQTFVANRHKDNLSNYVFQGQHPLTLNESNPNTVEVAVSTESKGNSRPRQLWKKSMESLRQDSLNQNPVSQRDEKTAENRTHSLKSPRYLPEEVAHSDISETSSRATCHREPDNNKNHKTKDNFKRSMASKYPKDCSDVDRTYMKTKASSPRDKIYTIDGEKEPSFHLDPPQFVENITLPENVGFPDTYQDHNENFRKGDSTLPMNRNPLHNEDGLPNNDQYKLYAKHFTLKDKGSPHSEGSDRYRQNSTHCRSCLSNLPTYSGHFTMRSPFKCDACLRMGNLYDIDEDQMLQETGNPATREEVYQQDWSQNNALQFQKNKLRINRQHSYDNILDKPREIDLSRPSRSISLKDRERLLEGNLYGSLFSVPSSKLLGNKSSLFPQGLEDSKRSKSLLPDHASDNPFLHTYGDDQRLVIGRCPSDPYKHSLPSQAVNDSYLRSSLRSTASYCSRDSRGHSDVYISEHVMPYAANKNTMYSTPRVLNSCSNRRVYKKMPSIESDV
Summary of the method: (§1)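 TEVC at −40 mV, 23 °C, in 90 NaCl/1 KCl/0.5 BaCl/0.005 EDTA/10 HEPES (mM), pH 7.4. Oocytes expressed rat GluN1/GluN2A or GluN1/GluN2B. […] Some GluN2A oocytes were BAPTA-loaded. 4–17 oocytes from 1–3 frogs.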

[3] = biological target: Glutamate NMDA receptor; Grin1/Grin2b (Rattus norvegicus, UniProt P35439+Q00960); experiment: Positive allosteric modulation of recombinant rat GluN1a/GluN2B receptor expressed in Xenopus laevis oocytes assessed as increase in glycine/L-glutamate-induced channel current at 10 to 30 uM by two-electrode voltage clamp method relative to control; type: cell-based; summary of the method: as §1
Chain of Glutamate NMDA receptor; Grin1/Grin2b (Q00960 whole entry, other chains not shown): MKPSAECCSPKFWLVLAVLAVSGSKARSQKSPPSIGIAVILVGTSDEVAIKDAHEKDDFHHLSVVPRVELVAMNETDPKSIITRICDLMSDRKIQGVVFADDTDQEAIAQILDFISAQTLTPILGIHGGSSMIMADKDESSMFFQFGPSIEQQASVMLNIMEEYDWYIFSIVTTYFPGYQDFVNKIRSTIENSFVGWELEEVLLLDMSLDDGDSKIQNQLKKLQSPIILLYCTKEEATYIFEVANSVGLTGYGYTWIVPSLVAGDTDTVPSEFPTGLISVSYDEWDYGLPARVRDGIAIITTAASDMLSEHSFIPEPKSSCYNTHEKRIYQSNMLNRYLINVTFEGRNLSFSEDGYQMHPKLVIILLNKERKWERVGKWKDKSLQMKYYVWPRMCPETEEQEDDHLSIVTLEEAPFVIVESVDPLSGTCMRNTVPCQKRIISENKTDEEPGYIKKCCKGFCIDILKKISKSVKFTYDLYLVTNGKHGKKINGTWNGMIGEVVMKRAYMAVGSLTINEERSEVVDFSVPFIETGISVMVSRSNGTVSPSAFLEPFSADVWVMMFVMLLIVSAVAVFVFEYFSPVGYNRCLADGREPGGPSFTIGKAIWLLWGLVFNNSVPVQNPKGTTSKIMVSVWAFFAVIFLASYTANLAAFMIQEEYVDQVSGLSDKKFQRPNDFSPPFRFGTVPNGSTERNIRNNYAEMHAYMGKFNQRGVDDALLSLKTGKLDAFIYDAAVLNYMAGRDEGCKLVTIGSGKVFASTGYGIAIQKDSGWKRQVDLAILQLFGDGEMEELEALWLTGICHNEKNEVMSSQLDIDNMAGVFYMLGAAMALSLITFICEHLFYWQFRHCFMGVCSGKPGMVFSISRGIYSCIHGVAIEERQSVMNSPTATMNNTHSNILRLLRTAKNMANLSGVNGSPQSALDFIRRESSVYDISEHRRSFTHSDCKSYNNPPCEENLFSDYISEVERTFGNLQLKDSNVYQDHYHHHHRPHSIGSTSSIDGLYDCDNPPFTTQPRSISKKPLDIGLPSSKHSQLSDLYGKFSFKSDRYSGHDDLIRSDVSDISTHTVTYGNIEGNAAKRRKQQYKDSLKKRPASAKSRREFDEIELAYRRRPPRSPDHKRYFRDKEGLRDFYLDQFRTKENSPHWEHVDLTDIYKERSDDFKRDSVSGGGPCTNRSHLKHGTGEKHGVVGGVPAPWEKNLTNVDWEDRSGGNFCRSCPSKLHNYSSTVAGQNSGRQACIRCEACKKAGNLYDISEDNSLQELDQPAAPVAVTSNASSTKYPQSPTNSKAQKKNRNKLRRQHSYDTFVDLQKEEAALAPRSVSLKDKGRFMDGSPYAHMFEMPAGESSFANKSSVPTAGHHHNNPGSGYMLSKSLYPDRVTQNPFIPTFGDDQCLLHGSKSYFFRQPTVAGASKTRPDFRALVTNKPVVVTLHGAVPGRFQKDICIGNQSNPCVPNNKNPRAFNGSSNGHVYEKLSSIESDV

[4] = biological target: Ionotropic glutamate receptor NMDA 1/2D (Rattus norvegicus) (UniProt P35439+Q62645); experiment: Positive allosteric modulation of recombinant rat GluN1a/GluN2D receptor expressed in Xenopus laevis oocytes assessed as increase in glycine/L-glutamate-induced channel current at 30 uM by two-electrode voltage clamp method relative to control; type: cell-based
Summary of the method: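 Oocytes expressing rat GluN1/GluN2C or GluN2D, held at −40 mV in HEPES-buffered Ba2+ solution, pH 7.4, 23 °C. […] Current given as percent of agonist-alone response. […] Doubling concentration is the concentration giving 2-fold response; reported as […] log. 6–19 oocytes from 2–3 frogs.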

[5] = biological target: Ionotropic glutamate receptor NMDA 1/2D (Rattus norvegicus, UniProt P35439+Q62645)
[6] = biological target: Glutamate NMDA receptor; Grin1/Grin2c (Rattus norvegicus, UniProt P35439+Q00961)
[7] = Aqueous solubility of the compound at pH 7.4 after 30 mins by nephelometric analysis; type: physicochemical; conditions: buffer

Row | Compound | %max [1] | Activity [2] | Activity [3] | %max [4] | pEC50 [5] | pEC50 [6] | solubility kinetic at 0.5 h [7]
1 | COc1ccc(OCC2c3ccc(OC)cc3CC(=O)N2CCc2c[nH]c3ccccc23)cc1 (centres undefined) | 85% | Not Active | Not Active | 85% | – | – | –
2 | COc1ccc(OCC2c3occc3CCN2C(=O)c2cccc(Cl)c2)cc1 (centres undefined) | 340% | Not Active | Not Active | 470% | 5.10 | 5.20 | –
3 | COc1ccc(OC[C@@H]2c3cccn3CC(=O)N2Cc2cccc(C(F)(F)F)c2)cc1 | 84% | Not Active | Not Active | 88% | – | – | 57 µM (≈ 24.5 µg/mL)
4 | COc1ccc(OCC2c3ccc(OC)cc3CC(=O)N2Cc2c[nH]nn2)cc1 (centres undefined) | 110% | Not Active | Not Active | 98% | – | – | –
5 | COc1ccc(OC[C@@H]2c3cccn3CCN2C(=O)c2cccc(C(F)(F)F)c2)cc1 | 99% | Not Active | Not Active | 98% | – | – | 58 µM (≈ 25 µg/mL)
6 | COc1ccc(OCC2c3ccc(OCC(C)C)cc3CC(=O)N2Cc2cccc(Cl)c2)cc1 (centres undefined) | 280% | 130% | 130% | 370% | 6.20 | 6.40 | –
7 | COc1ccc(OCC2c3ccc(OC(C)C)cc3CC(=O)N2Cc2cccc(F)c2)cc1 (centres undefined) | 320% | 130% | 130% | 330% | 5.70 | 6.00 | –
8 | COc1ccc(OCC2c3ccc(OC(C)C)cc3CCN2C(=O)c2cccc(Cl)c2)cc1 (centres undefined) | 240% | Not Active | Not Active | 250% | 5.50 | – | –
9 | COc1cc2c(cc1OC)C(CO)N(C(=O)c1cccc(C(F)(F)F)c1)CC2 (centres undefined) | 98% | Not Active | Not Active | 95% | – | – | –
10 | COc1ccc(OCC2c3sccc3CCN2C(=O)/C=C/C(F)(F)F)cc1 (centres undefined) | 290% | Not Active | Not Active | 330% | 4.80 | 4.90 | –
11 | COc1ccc(OCC2c3ccsc3CCN2C(=S)c2cccc(Cl)c2)cc1 (centres undefined) | 97% | Not Active | Not Active | 94% | – | – | –
12 | COc1cc2c(cc1OC)C(COc1ccccn1)N(C(=O)c1cccc(C(F)(F)F)c1)CC2 (centres undefined) | 96% | Not Active | Not Active | 97% | – | – | –
13 | COc1ccc(OC[C@H]2c3cccn3CCN2C(=O)c2cccc(Cl)c2)cc1 | 410% | Not Active | Not Active | 450% | 5.70 | 5.70 | 36 µM (≈ 14.3 µg/mL)
14 | COc1ccc(OCC2c3cccn3CCN2C(=O)c2cccc(C(F)(F)F)c2)cc1 (centres undefined) | 380% | Not Active | Not Active | 290% | 5.70 | 5.80 | 58 µM (≈ 25 µg/mL)
15 | COc1ccc(OCC2c3sccc3CCN2C(=O)c2cccc(Cl)c2)cc1 (centres undefined) | 280% | Not Active | Not Active | 350% | 5.40 | 5.40 | 46 µM (≈ 19 µg/mL)
16 | COc1ccc(OCC2c3cccn3CC(=S)N2Cc2cccc(C(F)(F)F)c2)cc1 (centres undefined) | 120% | Not Active | Not Active | 110% | – | – | –
17 | COc1ccc(OCC2c3ccc(OC(C)C)cc3CC(=O)N2Cc2cccc(C(F)(F)F)c2)cc1 (centres undefined) | 280% | Not Active | Not Active | 310% | 6.20 | 6.40 | –
18 | COc1ccc(OC[C@H]2c3cccn3CC(=O)N2Cc2cccc(C(F)(F)F)c2)cc1 | 280% | Not Active | Not Active | 330% | 6.10 | 6.10 | 57 µM (≈ 24.5 µg/mL)
19 | COc1ccc(OCC2c3cc(OC)c(OC)cc3CCN2C(=O)c2cccc(C(F)(F)F)c2)cc1 (centres undefined) | – | Not Active | Not Active | – | – | – | –
